Assay results published in PubChem BioAssay AID2052 (NMMLSC, 2009).
Out of some 330,000 compounds screened, about 220 (0.067%) were called active.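 How the source made its calls: active means response, share of CD8 T cells binding vesicles, and their 90th percentile fluorescence all below set limits (cut at about 80% in these data, passing the limit was not always enough); inactive means the rest, inconclusive results apart.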 The sample as a whole holds a higher share of actives than the screen did.

Assay: modulators of CD8 T cell-vesicle binding, primary screen, mouse 2C CD8+ T cells, flow cytometry (AID 2052);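 on double positive events: binding gate set so that unloaded-vesicle control wells show 10% double positive cells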;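 on response (vesicle binding): values below 100% mean blocked vesicle binding to the CD8+ T cells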
Conditions: 2C CD8+ T cell-vesicle binding, at 7 µM, stronger effect = lower value; double positive events: measured here: CD8+ vesicle-bound cell fraction
How it was run: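 Assay system: 2C TCR transgenic mouse naive CD8+ T cells, MACS-purified | Read-out: CD8+ gate FL2 mean fluorescence as % of same-row positive control | Signal: High-throughput flow cytometry with anti-B7-1 and anti-CD8 staining | Timing: Binding step 1.5 h, 37 °C, antibody labelling 20 min, ice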

SMILES	double positive events [%]	response (vesicle binding)
CCCN1CCN(C(=O)Cn2ncc3ccccc32)CC1	45.8	326% (inactive)
Cn1ccc(=NC=C(C#N)C#N)c2ccccc21	46.1	136% (inactive)
Cc1c(Br)c([N+](=O)[O-])nn1CC(=O)N1CCN(Cc2ccccc2)CC1	63	210% (inactive)
COc1ccc(NC(C(=O)Nc2cccc(C(C)=O)c2)c2ccccc2)cc1 (stereo unspecified)	36	198% (inactive)
Cc1nc2ccc(C(=O)N(C)CC3CCCN(CCc4ccc(Cl)cc4)C3)cc2[nH]1 (stereo unspecified)	20.7	442% (inactive)
COc1ccc(/C=C2\N=C3CCCN3C2=O)cc1	16.6	231% (inactive)
COc1ccc([N+](=O)[O-])cc1NC(=O)c1ccc(N(Cc2ccccc2C)S(C)(=O)=O)cc1	0.1	6.1% (active)
C/C(=N\N(C)C)c1ccc(OCCOc2ccc([N+](=O)[O-])cc2)cc1	36.6	389% (inactive)
O=C(CN1CCN(C2CCCCC2)CC1)Nc1ccccc1N1CCCCC1	6.3	0% (active)
COC(=O)[C@@H]1CC(O)CN1C(=O)C12CC3CC(CC(C3)C1)C2 (stereo partly specified)	52.2	228% (inactive)
COc1cccc(C(=O)NNC(=O)/C=C/c2ccccc2)c1	61.7	433% (inactive)
O=C(COC(=O)Cc1c[nH]c2ccccc12)NCCc1ccccc1	19.5	241% (inactive)
CNC(=O)c1nnn(-c2ccccc2)c1C(=O)NC	57.6	329% (inactive)
Nn1c(SCC(=O)Nc2nccs2)nncc1=O	30.5	224% (inactive)
CC1CC(C)(C)n2c(O)c(N=NC(N)=S)c3cccc1c32 (stereo unspecified)	21.4	405% (inactive)
Cc1cc(Br)ccc1NC(=O)CN(C)C(=O)CN1C(=O)NC2(CCCC2)C1=O	8.3	215% (inactive)
CSc1ccccc1C(=O)OCC(=O)N1CCN(C(C)=O)CC1	34.9	823% (inactive)
COc1ccc(CCNC(=O)c2ccccc2OCc2ccccc2)cc1	12.3	205% (inactive)
COc1ccc(C(=O)CC(=O)C(=O)Nc2cc([N+](=O)[O-])ccc2OC)cc1	13.4	256% (inactive)
Cc1ccc(C(=O)NC2CCCC(C)C2C)cc1S(=O)(=O)N1CCCCC1 (stereo unspecified)	56.1	659% (inactive)
Cc1cc(C)n(C(=O)c2ccc(C)c(S(=O)(=O)N3CCOCC3)c2)n1	54	212% (inactive)

SMILES	double positive events [%]	response (vesicle binding)
C=CC[C@@H](CC(=O)N[C@@H](CO)Cc1ccccc1)C(=O)NCCOC(=O)[C@@H](CC=C)CC(=O)OC(C)(C)C	13.7	321% (inactive)
COc1ccc(CNc2nnnn2C)cc1	4	0% (active)
O=C(O)c1ccccc1-c1ccccc1C(=O)NCCc1ccccc1	29.9	437% (inactive)
COc1cc(OC)c(-n2cc(-c3ccc(Cl)cc3)[nH]c2=O)cc1Cl	39.5	546% (inactive)
CCCn1nnnc1NCc1ccc(OC)cc1	56.3	308% (inactive)
CC1=C(C(N)=O)C(c2sccc2C)n2nnnc2N1 (stereo unspecified)	23.4	292% (inactive)
O=C1CC(Sc2ncn[nH]2)C(=O)N1c1ccccc1 (stereo unspecified)	46.5	391% (inactive)
O=C(NCc1ccc2c(c1)OCO2)c1ccc(Cl)s1	0	0% (active)
Cn1nnnc1NCc1ccc(Cl)c(Cl)c1	43.7	445% (inactive)
COCCN1C2=C(COC(C)(C)C2)C(=S)NC1c1ccccc1 (stereo unspecified)	26.4	676% (inactive)
CN1C(=O)/C(=C/C=C2\SCCN2C)OC1=S	25.3	177% (inactive)
CC(=O)Nc1nc2c(s1)C(=O)NCC(C)(C)C2	50.4	439% (inactive)
Cc1c(NC(=O)CN2C(=O)C(=O)N(Cc3ccccc3)C2=O)c(=O)n(-c2ccccc2)n1C	54.7	606% (inactive)
C/C=C/c1ccc(OCC(=O)NNC(=O)CN(C)S(=O)(=O)c2ccc(C)cc2)c(OC)c1	47.4	180% (inactive)
NS(=O)(=O)c1cc(Cl)c(Cl)c(S(N)(=O)=O)c1	42.1	570% (inactive)
CC(=O)c1ccc(N2CCN(CC(=O)Nc3ccccc3N3CCOCC3)CC2)cc1	42.5	203% (inactive)
O=C(CCc1nnc2ccc(NCc3ccco3)nn12)Nc1cc(F)ccc1F	36.4	186% (inactive)
CCOc1ccc(NC(=O)CC2C(=O)N(c3ccccc3)C(=O)N2CCOC)cc1 (stereo unspecified)	22.1	526% (inactive)
CCC(CC)C(=O)Nc1cc(C(=O)OC)cc(C(=O)OC)c1	23.6	410% (inactive)
COc1cccc(NC(=O)COc2cc(C)cc3oc(=O)cc(C)c23)c1	34.7	510% (inactive)
CCOc1ccc(CCNC(=O)COC(=O)C2CCN(c3ccc(C(F)(F)F)cn3)CC2)cc1OCC	38.6	818% (inactive)

SMILES	double positive events [%]	response (vesicle binding)
CCOC(=O)C1CCN(C(=O)C2(NC(=O)Nc3cccc(F)c3)CCCCC2)CC1	36.4	360% (inactive)
CCCCn1c(N)c(N2CCOCC2)c(=O)n(CC(=O)NCCc2ccccc2)c1=O	52.1	370% (inactive)
CC(=O)N1CCc2cc(S(=O)(=O)NC3CCCCC3)ccc21	27	222% (inactive)
Cc1c(NC(=S)NC(=O)CCc2ccccc2)c(=O)n(-c2ccccc2)n1C	1.1	17.6% (active)
Cc1ccccc1CN(c1ccc(C(=O)NCC2CCCO2)cc1)S(C)(=O)=O (stereo unspecified)	4.3	168% (inactive)
CC(Oc1ccc(Br)cc1)C(=O)NCC(c1ccco1)N1CCCCC1 (stereo unspecified)	51.4	336% (inactive)
CN1C(C(=O)NCC2CC2)CC2Cn3c(nc4ccccc43)C21 (stereo unspecified)	12.7	473% (inactive)
O=C(COc1ccccc1)Nc1ccc(N2CCN(C(=O)c3cccs3)CC2)cc1	4.1	606% (inactive)
O=C(NCc1ccc2c(c1)OCO2)c1cc(F)c(F)cc1Cl	11.4	338% (inactive)
COc1ccccc1S(=O)(=O)NCc1ccc(C(=O)N(C)Cc2ccc(F)cc2)cc1	31.2	557% (inactive)
CCCC(CCC(=O)OC)(C(=O)OCC)c1csc(N)n1 (stereo unspecified)	19.7	485% (inactive)
CCOC(CNC(=O)C1CCN(S(=O)(=O)c2ccc3nc4c(c(C(=O)O)c3c2)CC(C)CC4)CC1)OCC (stereo unspecified)	3.9	171% (inactive)
COC(=O)NNC(=O)C1CCC(C)CC1 (stereo unspecified)	13.1	199% (inactive)
CCc1ccc(CNC(=O)C2CCN(c3nnc(C)c4c(C)n(-c5ccc(C)cc5)nc34)CC2)cc1	10.5	623% (inactive)
CCOc1cc(C2C(C(=O)OC(C)C)=C(C)NC3=C2C(=O)CCC3)cc([N+](=O)[O-])c1O (stereo unspecified)	47.9	162% (inactive)
CCOc1ccc2[nH]c(=O)c(CN(Cc3nnnn3CCc3ccccc3)CC3CCCO3)cc2c1 (stereo unspecified)	50.9	238% (inactive)
CCc1cc(CNC(=O)CC2C(=O)NCCN2Cc2ccccc2C(F)(F)F)on1 (stereo unspecified)	21.1	297% (inactive)
O=S(=O)(Nc1ccc(Cl)cn1)c1cnc(Cl)c(Br)c1	15.2	0% (inactive)
CCNC(=O)Nc1ccc(S(=O)(=O)Nc2cnc(C)nc2C)cc1	18.1	230% (inactive)
CCc1nnc(NC(=O)CSc2nc(SC)ns2)s1	35.8	236% (inactive)
COc1cc(NC(=S)NNC(=O)CC(C)C)c(OC)cc1Cl	66.1	458% (inactive)

SMILES	double positive events [%]	response (vesicle binding)
CCCN=C1NC(=O)C(CC(=O)NCCc2ccc(OC)c(OC)c2)S1 (stereo unspecified)	39.4	112% (inactive)
CCN1CCN(C(=O)c2cc3cc4ccc(OC)cc4nc3s2)CC1	24.6	601% (inactive)
CCN1CCN(C(=O)C2CCN(S(=O)(=O)c3cc(Cl)ccc3Cl)CC2)CC1	29.3	223% (inactive)
NC(=O)COc1ccc(C23CC4CC(CC(C4)C2)C3)cc1	52.9	159% (inactive)
COc1ccccc1OCCn1c(SCC(N)=O)nc2ccccc21	16	348% (inactive)
O=C(CC1Oc2ccccc2NC1=O)NCCCN1CCN(Cc2ccccc2)CC1 (stereo unspecified)	40.4	363% (inactive)
CCc1ccc(NC(=O)C(=O)N/N=C(\C)CC(=O)NCCOC)cc1	23.6	154% (inactive)
CCOC(=O)c1cccc(NC(=O)C2CCCN(S(=O)(=O)c3cnc[nH]3)C2)c1 (stereo unspecified)	47.8	586% (inactive)
O=C(Nc1ccc(N2CCCCC2)cc1)c1cc(S(=O)(=O)N2CCOCC2)ccc1F	40.6	316% (inactive)
Cc1ccccc1NC(=O)Nc1ccccc1N1CCCCC1	27.3	308% (inactive)
COc1ccc(C(=O)COC(=O)c2nn(C)c(=O)c3ccccc23)c(OC)c1	13.7	187% (inactive)
O=C(NCc1ccc2c(c1)OCO2)c1cc2c(s1)CS(=O)(=O)C2	37.5	576% (inactive)
Cc1ccc(C(=O)Nc2ccc(C)c(S(=O)(=O)N(C)C)c2)s1	45.5	218% (inactive)
Cc1ccc(NC(=O)CN(C)S(=O)(=O)c2cnc[nH]2)cc1C	18.7	261% (inactive)
COC/C=C/C1=CC2=CC(=O)C(C)(OC(=O)CCC(=O)OC)C(=O)C2=CO1 (stereo unspecified)	30.4	292% (inactive)
CCOC(=O)C(=CNNc1ccsc1C(=O)OC)C(=O)OCC	17.6	541% (inactive)
NC(=O)C[C@@H]1NC(=O)CNC(=O)c2cc([N+](=O)[O-])cc(I)c2NCCC(C(N)=O)NC1=O (stereo partly specified)	24.2	474% (inactive)
CC(=O)Nc1ccc(S(=O)(=O)Oc2ccc(Br)cc2C(=S)N2CCOCC2)cc1	35.8	429% (inactive)
CC(=O)Nc1ccc(NC(=O)CSC2=NS(=O)(=O)c3ccccc3N2)cc1	46.2	285% (inactive)
C1=C(N2CCOCC2)/C(=C/c2nc3ccccc3[nH]2)CC1	33.6	242% (inactive)
